From ChEMBL document CHEMBL1149906, “Perennisosides I-VII, acylated triterpene saponins with antihyperlipidemic activities from the flowers of Bellis perennis” (2008)

Columns and labels:
Assay type in all cases: functional
[1] = system: Mus musculus; test: Inhibition of serum triglyceride elevation in olive oil-treated ddY mouse at 125 mg/kg, po after 4 hrs
[2] = system: Mus musculus; test: Inhibition of serum triglyceride elevation in olive oil-treated ddY mouse at 250 mg/kg, po after 6 hrs
[3] = system: Mus musculus; test: Inhibition of serum triglyceride elevation in olive oil-treated ddY mouse at 500 mg/kg, po after 6 hrs
[4] = system: Mus musculus; test: Inhibition of serum triglyceride elevation in olive oil-treated ddY mouse at 500 mg/kg, po after 4 hrs
[5] = system: Mus musculus; test: Inhibition of serum triglyceride elevation in olive oil-treated ddY mouse at 500 mg/kg, po after 2 hrs
[6] = system: Mus musculus; test: Inhibition of serum triglyceride elevation in olive oil-treated ddY mouse at 250 mg/kg, po after 4 hrs
[7] = system: Mus musculus; test: Inhibition of serum triglyceride elevation in olive oil-treated ddY mouse at 125 mg/kg, po after 6 hrs
[8] = system: Mus musculus; test: Inhibition of serum triglyceride elevation in olive oil-treated ddY mouse at 250 mg/kg, po after 2 hrs
[9] = system: Mus musculus; test: Inhibition of serum triglyceride elevation in olive oil-treated ddY mouse at 125 mg/kg, po after 2 hrs
[10] = system: Mus musculus; test: Inhibition of serum triglyceride elevation in olive oil-treated ddY mouse at 100 mg/kg, po after 2 hrs
In short: (§1)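 Male ddY mice (25–30 g) fasted 24–26 h with free access to water, kept conscious. Test sample given orally, then olive oil 5 mL/kg po 30 min later. Blood drawn from the infraorbital venous plexus 2, 4 and 6 h after the olive oil. Serum TG measured by an enzymatic kit; n = 6 per group; means ± SEM.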

[11] = system: Mus musculus; test: Inhibition of serum triglyceride elevation in olive oil-treated ddY mouse at 50 mg/kg, po after 6 hrs; in short: as §1
[12] = system: Mus musculus; test: Inhibition of serum triglyceride elevation in olive oil-treated ddY mouse at 25 mg/kg, po after 4 hrs; in short: as §1
[13] = system: Mus musculus; test: Inhibition of serum triglyceride elevation in olive oil-treated ddY mouse at 100 mg/kg, po after 4 hrs; in short: as §1
[14] = system: Mus musculus; test: Inhibition of serum triglyceride elevation in olive oil-treated ddY mouse at 50 mg/kg, po after 2 hrs; in short: as §1
[15] = system: Mus musculus; test: Inhibition of serum triglyceride elevation in olive oil-treated ddY mouse at 25 mg/kg, po after 2 hrs; in short: as §1
[16] = system: Mus musculus; test: Inhibition of serum triglyceride elevation in olive oil-treated ddY mouse at 25 mg/kg, po after 6 hrs; in short: as §1
[17] = system: Mus musculus; test: Inhibition of serum triglyceride elevation in olive oil-treated ddY mouse at 50 mg/kg, po after 4 hrs; in short: as §1
[18] = system: Mus musculus; test: Inhibition of serum triglyceride elevation in olive oil-treated ddY mouse at 100 mg/kg, po after 6 hrs; in short: as §1
[19] = system: Mus musculus; test: Inhibition of serum triglyceride elevation in olive oil-treated ddY mouse at 6.25 mg/kg, po after 2 hrs
[20] = system: Mus musculus; test: Inhibition of serum triglyceride elevation in olive oil-treated ddY mouse at 6.25 mg/kg, po after 6 hrs
[21] = system: Mus musculus; test: Inhibition of serum triglyceride elevation in olive oil-treated ddY mouse at 12.5 mg/kg, po after 6 hrs
[22] = system: Mus musculus; test: Inhibition of serum triglyceride elevation in olive oil-treated ddY mouse at 6.25 mg/kg, po after 4 hrs
[23] = system: Mus musculus; test: Inhibition of serum triglyceride elevation in olive oil-treated ddY mouse at 12.5 mg/kg, po after 2 hrs
[24] = system: Mus musculus; test: Inhibition of serum triglyceride elevation in olive oil-treated ddY mouse at 12.5 mg/kg, po after 4 hrs

Structure (SMILES) | Activity [10] | Activity [11] | Activity [12] | Activity [13] | Activity [14] | Activity [15] | Activity [16] | Activity [17] | Activity [18] | also measured
CCOC(=O)C(C)(C)Oc1ccc(Cl)cc1 [CLOFIBRATE] |  |  |  |  |  |  |  |  |  | Activity [1]: 295 mg/dL; Activity [2]: 443.3 mg/dL; Activity [3]: 373.5 mg/dL; Activity [4]: 239.7 mg/dL; Activity [5]: 318.2 mg/dL; Activity [6]: 340.5 mg/dL; Activity [7]: 333.4 mg/dL; Activity [8]: 441.2 mg/dL; Activity [9]: 377.5 mg/dL
CC(=O)OC[C@H]1O[C@@H](OC(=O)[C@]23CCC(C)(C)C[C@H]2C2=CC[C@@H]4[C@@]5(C)C[C@H](O)[C@H](O)[C@@](C)(COC(C)=O)[C@@H]5CC[C@@]4(C)[C@]2(C)CC3)[C@H](O[C@@H]2O[C@@H](C)[C@H](O)[C@@H](O)[C@H]2O)[C@@H](O[C@@H]2O[C@H](CO)[C@H](O)[C@H](O)[C@H]2O)[C@@H]1O [PERENNISOSIDE II] | 179.4 mg/dL | 104.6 mg/dL | 147 mg/dL | 155.6 mg/dL | 232.5 mg/dL | 204.6 mg/dL | 87 mg/dL | 180.4 mg/dL | 80.6 mg/dL | 
CC(=O)OC[C@H]1O[C@@H](OC(=O)[C@]23CCC(C)(C)C[C@H]2C2=CC[C@@H]4[C@@]5(C)C[C@H](O)[C@H](O)[C@@](C)(COC(C)=O)[C@@H]5CC[C@@]4(C)[C@]2(C)CC3)[C@H](O[C@@H]2O[C@@H](C)[C@H](O)[C@@H](O)[C@H]2O)[C@@H](O[C@@H]2O[C@H](CO)[C@@H](O)[C@H](O)[C@H]2O)[C@@H]1O [PERENNISOSIDE I] | 135.7 mg/dL | 203.7 mg/dL | 357.7 mg/dL | 278.7 mg/dL | 326.9 mg/dL | 337 mg/dL | 222.7 mg/dL | 355.8 mg/dL | 208.2 mg/dL | 
CCCCCCCCCCC[C@@H](C[C@@H]1OC(=O)[C@H]1CCCCCC)OC(=O)[C@H](CC(C)C)NC=O [ORLISTAT] |  |  | 132.2 mg/dL |  |  | 158.9 mg/dL | 140.1 mg/dL |  |  | Activity [19]: 266.4 mg/dL; Activity [20]: 155.6 mg/dL; Activity [21]: 189.7 mg/dL; Activity [22]: 179.3 mg/dL; Activity [23]: 187.9 mg/dL; Activity [24]: 176 mg/dL
